One may read the IC50 as the point on the concentration scale where inhibition reaches its midpoint. One may read the Ki as the dissociation constant of the complex between target and ligand, obtained from inhibition or displacement. Read a low Ki as tighter binding. What is called ED50 is the dose at which the effect has come halfway, by size or by number of responders.

Data set [1] relates to Plasma. In words: Plasma concentration in Wistar rat at 30 mg/kg, ip administered as single dose. It counts as ADME, organism-based. The settings on record: in vivo. The essentials: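 Rats dosed i.p. at 30 mg/kg. Plasma level was taken about 45 min after dosing, at the end of the Vogel session.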
For data set [2], the target named is Metabotropic glutamate receptor 5 (Homo sapiens, UniProt P41594). As to the kind of experiment: Negative allosteric modulation of human mGluR5a expressed in CHO cells assessed as reduction in DHPG-induced cytosolic Ca2+ influx after 10 to 20 mins by fluo-4/AM-dye based fluorometric analysis. It counts as functional, cell-based.
Data set [3] relates to Liver. As to the kind of experiment: Intrinsic clearance in rat liver microsomes at 2.5 uM assessed per gram of liver. It counts as ADME, microsome.
Data set [4] deals with Metabotropic glutamate receptor 5 (Rattus norvegicus, UniProt P31424). As to the kind of experiment: Displacement of [3H]M-MPEP from mGluR5 in Sprague-Dawley rat cerebrocortical membranes after 60 mins. In general terms: Displacement assays read how much labelled ligand stays bound in the presence of the test substance.
The test system of data set [5] is Rattus norvegicus. In words: Anxiolytic activity in ip dosed Wistar rat assessed as increase in water drinking time during punished period administered as suspension by Vogel punished drinking conflict test. The settings on record: read-out: MED. It counts as functional. The essentials:
(§1)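 Vogel punished-drinking test in rats, single i.p. or p.o. dose as suspension in 5% Tween 80; plasma sampled ~45 min after i.p. or ~75 min after p.o. dosing.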

Data set [6] deals with Liver. As to the kind of experiment: Intrinsic clearance in human liver microsomes at 2.5 uM assessed per gram of liver. It counts as ADME, microsome.
Data set [7] can be described thus: Plasma concentration in ip dosed Wistar rat at anxiolytic MED administered as suspension after 45 mins during Vogel punished drinking conflict test. It counts as ADME, organism-based. The method, boiled down:
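Vehicle was a suspension containing 5% Tween 80, given i.p. at the Vogel minimum effective dose. Plasma was sampled about 45 min after dosing, right after the Vogel punished drinking test.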

Data set [8] relates to Rattus norvegicus. In words: Effect on spatial learning performance in po dosed Wistar rat measured as escape latency dosed 1 hr prior to first daily trial by Morris water maze test. Format: ADME, organism-based. The settings on record: in vivo. The essentials: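 Morris water maze with male Harlan-Wistar rats (190–220 g): three trials a day for 4 days, hidden 10 cm platform, video tracking; 30 mg/kg p.o. in Type IV lipid formulation 1 h before first daily trial; plasma taken after last Day 4 trial; 7–17 rats/group.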

The subject of data set [9] is Plasma. As to the kind of experiment: Plasma concentration in Wistar rat at 30 mg/kg, po administered as single dose. The following applies: in vivo. It counts as ADME, organism-based.
The subject of data set [10] is Rattus norvegicus. As to the kind of experiment: Therapeutic index, ratio of plasma concentration causing effect on spatial learning performance in po dosed Wistar rat by Morris water maze test to plasma concentration causing anxiolytic activity in Wistar rat by Vogel punished drinking conflict test. The essentials: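 Index is the plasma level in rats at 30 mg/kg p.o. in the Morris water maze (sampled after the last trial on Day 4) divided by the plasma level at the Vogel minimum effective dose. Vogel plasma was sampled right after the test.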

The subject of data set [11] is Rattus norvegicus. As to the kind of experiment: Anxiolytic activity in po dosed Wistar rat assessed as increase in water drinking time during punished period administered as suspension by Vogel punished drinking conflict test. Format: functional. The settings on record: read-out: MED. The essentials:
as §1

For data set [12], the system named is Rattus norvegicus. As to the kind of experiment: Therapeutic index, ratio of MED for effect on spatial learning performance in po dosed Wistar rat by Morris water maze test to MED for anxiolytic activity in Wistar rat by Vogel punished drinking conflict test. The method, boiled down:
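Index is the Morris water maze minimum effective dose (oral, given 1 h before the first daily trial, 4 days of 3 trials) divided by the Vogel punished drinking minimum effective dose.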

Data set [13] can be described thus: Plasma concentration in ip dosed Wistar rat at anxiolytic MED administered as suspension after 75 mins during Vogel punished drinking conflict test. It counts as ADME, organism-based.
Data set [14] deals with Rattus norvegicus. As to the kind of experiment: Anxiolytic activity in po dosed Wistar rat assessed as reduction in freezing behavior by contextual fearing test. Format: functional. The following applies: read-out: MED.
Data set [15] relates to Rattus norvegicus. As to the kind of experiment: Toxicity in po dosed Harlan-Wistar rat assessed as decrease in spontaneous locomotor activity photocell-based activity monitor test. Format: organism-based. The settings on record: in vivo. The essentials: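 Male Wistar rats were given 0, 10, 30 or 50 mg/kg p.o. Spontaneous locomotor activity (ambulatory movement) was recorded in a photocell-based activity monitor.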

The test system of data set [16] is Rattus norvegicus. As to the kind of experiment: Anxiolytic activity in po dosed Wistar rat assessed as reduction in ultrasonic vocalization. It counts as functional.

Sequence of Metabotropic glutamate receptor 5 (Rattus norvegicus, UniProt P31424) (P31424 whole entry): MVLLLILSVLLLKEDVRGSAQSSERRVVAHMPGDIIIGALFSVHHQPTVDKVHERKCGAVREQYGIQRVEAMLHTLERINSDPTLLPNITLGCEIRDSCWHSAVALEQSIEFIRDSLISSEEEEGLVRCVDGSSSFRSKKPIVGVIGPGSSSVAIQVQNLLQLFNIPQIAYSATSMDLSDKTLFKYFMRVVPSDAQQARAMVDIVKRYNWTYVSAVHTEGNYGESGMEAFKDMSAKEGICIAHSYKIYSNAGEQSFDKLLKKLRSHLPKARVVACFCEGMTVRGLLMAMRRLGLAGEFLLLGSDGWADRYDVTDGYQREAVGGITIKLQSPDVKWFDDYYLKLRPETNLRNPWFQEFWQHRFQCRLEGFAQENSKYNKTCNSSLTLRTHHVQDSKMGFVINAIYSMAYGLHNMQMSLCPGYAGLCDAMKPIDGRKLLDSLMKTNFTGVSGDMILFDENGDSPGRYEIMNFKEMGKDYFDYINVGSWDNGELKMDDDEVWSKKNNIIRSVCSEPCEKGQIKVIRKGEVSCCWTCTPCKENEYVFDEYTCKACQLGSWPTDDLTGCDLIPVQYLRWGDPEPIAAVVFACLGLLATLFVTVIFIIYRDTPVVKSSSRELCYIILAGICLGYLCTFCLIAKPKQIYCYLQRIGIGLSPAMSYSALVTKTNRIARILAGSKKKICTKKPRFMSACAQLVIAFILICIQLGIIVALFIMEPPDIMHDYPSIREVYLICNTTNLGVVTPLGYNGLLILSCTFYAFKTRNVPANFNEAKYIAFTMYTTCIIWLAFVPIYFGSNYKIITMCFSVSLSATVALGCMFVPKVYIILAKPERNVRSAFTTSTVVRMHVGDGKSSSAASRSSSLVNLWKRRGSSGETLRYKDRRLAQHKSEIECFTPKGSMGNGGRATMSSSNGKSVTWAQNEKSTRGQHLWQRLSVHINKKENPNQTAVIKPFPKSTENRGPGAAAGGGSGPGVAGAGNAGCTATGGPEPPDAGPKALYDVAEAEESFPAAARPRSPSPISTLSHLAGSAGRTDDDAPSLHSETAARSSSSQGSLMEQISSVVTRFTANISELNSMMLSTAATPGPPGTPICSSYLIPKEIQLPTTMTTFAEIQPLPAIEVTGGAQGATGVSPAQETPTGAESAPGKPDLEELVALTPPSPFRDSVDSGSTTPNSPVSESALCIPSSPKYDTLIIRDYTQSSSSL
Sequence of Metabotropic glutamate receptor 5 (Homo sapiens, UniProt P41594) (P41594 whole entry): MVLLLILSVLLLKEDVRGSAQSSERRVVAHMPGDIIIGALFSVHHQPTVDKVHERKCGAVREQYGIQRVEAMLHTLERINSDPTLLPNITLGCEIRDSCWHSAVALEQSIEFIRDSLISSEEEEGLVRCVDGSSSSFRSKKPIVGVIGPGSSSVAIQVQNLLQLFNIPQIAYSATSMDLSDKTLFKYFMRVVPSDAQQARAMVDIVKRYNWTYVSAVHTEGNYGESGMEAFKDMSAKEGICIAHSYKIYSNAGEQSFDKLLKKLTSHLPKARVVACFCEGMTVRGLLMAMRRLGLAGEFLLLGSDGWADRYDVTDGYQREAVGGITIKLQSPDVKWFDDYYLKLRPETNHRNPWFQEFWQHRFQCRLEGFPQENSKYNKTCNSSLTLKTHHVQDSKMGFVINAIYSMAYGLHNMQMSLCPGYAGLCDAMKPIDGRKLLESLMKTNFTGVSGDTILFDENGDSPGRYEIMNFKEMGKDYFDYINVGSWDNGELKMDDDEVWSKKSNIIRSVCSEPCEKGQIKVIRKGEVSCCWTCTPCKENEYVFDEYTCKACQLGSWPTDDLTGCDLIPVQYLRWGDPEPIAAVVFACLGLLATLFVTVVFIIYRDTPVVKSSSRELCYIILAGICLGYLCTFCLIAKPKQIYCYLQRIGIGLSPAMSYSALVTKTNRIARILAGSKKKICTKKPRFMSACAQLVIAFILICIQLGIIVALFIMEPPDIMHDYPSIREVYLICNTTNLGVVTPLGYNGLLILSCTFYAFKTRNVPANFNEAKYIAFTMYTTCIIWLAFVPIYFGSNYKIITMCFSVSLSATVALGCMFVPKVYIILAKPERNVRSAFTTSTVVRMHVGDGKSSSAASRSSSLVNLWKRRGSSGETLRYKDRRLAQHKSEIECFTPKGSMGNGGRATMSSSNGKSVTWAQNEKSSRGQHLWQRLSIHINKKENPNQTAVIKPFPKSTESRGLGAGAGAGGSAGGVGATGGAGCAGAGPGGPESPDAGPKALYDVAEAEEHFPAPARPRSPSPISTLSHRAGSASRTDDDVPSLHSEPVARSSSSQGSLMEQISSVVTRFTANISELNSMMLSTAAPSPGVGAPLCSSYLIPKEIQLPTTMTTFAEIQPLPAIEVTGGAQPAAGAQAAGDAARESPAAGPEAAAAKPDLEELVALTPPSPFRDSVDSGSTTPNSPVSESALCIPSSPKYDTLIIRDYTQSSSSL

As for `O=S(=O)(c1cc(F)cc(F)c1)c1cnc2cc(F)ccc2c1-c1cccc(F)c1`, the concentration in [1] is 63 nM. Moreover, in [2], the IC50 turned out to be 74 nM. The figures for the CLint in [3] and in data set [6] were 1.8 mL/min/g and 0.06 mL/min/g, respectively. For the same compound, the affinity in [4], expressed as Ki, was 32.6 nM. For the same compound, the minimal effective dose in [5] was more than 30 mg/kg.

As to `O=S(=O)(c1ccc(F)c(F)c1)c1cnc2cc(F)ccc2c1-c1ccc(F)cc1`, the concentration in data set [1] was found to be 247 nM. Further, the IC50 in data set [2] came to 43 nM. Besides, the CLint in data set [3] came out at 0.67 mL/min/g; in data set [6] it was 0.44 mL/min/g. Moreover, in [4], the Ki came out at 19.1 nM. In addition, in data set [5], the minimal effective dose was more than 30 mg/kg.

Consider `O=S(=O)(c1ccc(F)c(Cl)c1)c1cnc2cc(F)ccc2c1-c1ccc(F)cc1`, for which the IC50 in data set [2] amounted to 21 nM. In data set [7], this compound had a concentration at 0.75 h of 71 nM. For the same compound, the Activity result in [8] was “Toxic”. The compound further came in with a concentration in [9] of 968 nM. Besides, the TI entry is on record as “<=9.1” in data set [10] and “<=10” in data set [12]. Further, the results for the CLint in [3] and in data set [6] were 0.89 mL/min/g and 0.69 mL/min/g, respectively. In data set [4], this compound registered a Ki of 5.2 nM. Moreover, the minimal effective dose in [5] worked out at 10 mg/kg; in data set [11], 3 mg/kg.

With `O=S(=O)(c1cc(Cl)cc(Cl)c1)c1cnc2cc(F)ccc2c1-c1ccc(F)cc1`, the concentration at 1.25 h in [13] is 165 nM. Also, the half-maximal inhibitory concentration (IC50) in data set [2] was 25 nM. In addition, the values for the CLint in data set [3] and in data set [6] were 1.15 mL/min/g and 0.18 mL/min/g, respectively. In addition, the minimal effective dose in data set [5] was more than 30 mg/kg.

For the compound `O=S(=O)(c1cc(F)cc(F)c1)c1cnc2cc(F)ccc2c1-c1ccc(F)cc1`, in data set [1], the concentration came to 206 nM. For the same compound, the IC50 in [2] was 25 nM. The CLint in data set [3] worked out at 0.93 mL/min/g; in [6], 0.01 mL/min/g. In [4], this compound gave a Ki of 18 nM. Also, the minimal effective dose was more than 30 mg/kg in data set [5] and more than 10 mg/kg in [11].

As to `CN1C(=O)CN=C(c2ccccc2)c2cc(Cl)ccc21` [DIAZEPAM], the values for the minimal effective dose in data set [14] and in data set [11] were more than 10 mg/kg and 2.5 mg/kg, respectively. Moreover, the ED50 in data set [15] amounted to 9.7 mg/kg; in data set [16], 7.8 mg/kg.

The values above are taken from ChEMBL document CHEMBL4007421, “Discovery and Preclinical Characterization of 3-((4-(4-Chlorophenyl)-7-fluoroquinoline-3-yl)sulfonyl)benzonitrile, a Novel Non-acetylenic Metabotropic Glutamate Receptor 5 (mGluR5) Negative Allosteric Modulator for Psychiatric Indications” (J Med Chem, 2017).
